Reference: ChEMBL document CHEMBL1156597, “Structure-activity relationship of kahalalide F synthetic analogues” (J Med Chem, 2008)

What was measured:
DU-145 = experiment: Cytotoxicity against human DU145 cells after 48 hrs by SRB assay; type: functional, cell-based; settings: Homo sapiens, DU-145, 48 h; for CC50: read-out: LC50 (the source's name)
Procedure, shortened: (§1)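 Cells grown in RPMI 1640 with 10% FBS and penicillin/streptomycin at 37 °C and 5% CO₂, trypsinized, then seeded at 5 × 10³/well. After 18 h drug-free attachment, samples in DMSO/EtOH/PBS (0.5:0.5:99) were added for 48 h continuous exposure. Cells were fixed with cold TCA (1 h, 4 °C) and stained with SRB (10 min). Tris-solubilized stain read at 490 nm. Triplicate wells, mean ± SD; GI₅₀ derived.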

LoVo [1] = experiment: Cytotoxicity against human doxorubicin resistant LoVo cells after 48 hrs by SRB assay; type: functional; settings: for CC50: read-out: LC50 (the source's name); procedure, shortened: as §1
[2] = Cytotoxicity against human IGROV-ET cells after 48 hrs by SRB assay; type: functional; settings: for CC50: read-out: LC50 (the source's name); procedure, shortened: as §1
HT-29 = experiment: Cytotoxicity against human HT29 cells after 48 hrs by SRB assay; type: functional, cell-based; settings: Homo sapiens, HT-29, 48 h; for CC50: read-out: LC50 (the source's name); procedure, shortened: as §1
PANC-1 = experiment: Cytotoxicity against human PANC1 cells after 48 hrs by SRB assay; type: functional; settings: PANC-1, 48 h; for CC50: read-out: LC50 (the source's name); procedure, shortened: as §1
[3] = Cytotoxicity against human IGROV cells after 48 hrs by SRB assay; type: functional; settings: for CC50: read-out: LC50 (the source's name); procedure, shortened: as §1
LoVo [4] = experiment: Cytotoxicity against human LoVo cells after 48 hrs by SRB assay; type: functional; settings: for CC50: read-out: LC50 (the source's name)
K562 = experiment: Cytotoxicity against human K562 cells after 48 hrs by SRB assay; type: functional; settings: K562, 48 h; for CC50: read-out: LC50 (the source's name); procedure, shortened: as §1
SK-MEL-28 = experiment: Cytotoxicity against human SK-MEL-28 cells after 48 hrs by SRB assay; type: functional, cell-based; settings: Homo sapiens, SK-MEL-28, 48 h; for CC50: read-out: LC50 (the source's name); procedure, shortened: as §1
HeLa = experiment: Cytotoxicity against human HeLa cells after 48 hrs by SRB assay; type: functional; settings: read-out: LC50 (the source's name); procedure, shortened: as §1
LNCaP = experiment: Cytotoxicity against human LNcaP cells after 48 hrs by SRB assay; type: functional; settings: for CC50: read-out: LC50 (the source's name); procedure, shortened: as §1
A549 = experiment: Cytotoxicity against human A549 cells after 48 hrs by SRB assay; type: functional, cell-based; settings: Homo sapiens, A549, 48 h; procedure, shortened: as §1
SK-BR-3 = experiment: Cytotoxicity against human SKBR3 cells after 48 hrs by SRB assay; type: functional; settings: SK-BR-3, 48 h; for CC50: read-out: LC50 (the source's name); for GI50: read-out: GI50; procedure, shortened: as §1
[5] = Cytotoxicity against human HeLa-APL cells after 48 hrs by SRB assay; type: functional; procedure, shortened: as §1

| SMILES | CC50 (DU-145) [nM] | CC50 (LoVo [1]) [nM] | CC50 [2] [nM] | CC50 (HT-29) [nM] | CC50 (PANC-1) [nM] | TGI [3] [nM] | GI50 ([3]; read-out: GI50) [nM] | CC50 [3] [nM] | CC50 (LoVo [4]) [nM] | GI50 (K562) [nM] | TGI (K562) [nM] | CC50 (K562) [nM] | CC50 (SK-MEL-28) [nM] | CC50 (HeLa) [nM] | CC50 (LNCaP) [nM] | LC50 (A549) [nM] | CC50 (SK-BR-3) [nM] | LC50 (concentration giving 50% net cell kill) [5] [nM] | GI50 (DU-145; read-out: GI50) [nM] | GI50 (LoVo [1]) [nM] | also measured |
| --- | --- | --- | --- | --- | --- | --- | --- | --- | --- | --- | --- | --- | --- | --- | --- | --- | --- | --- | --- | --- | --- |
| C/C=C1\NC(=O)[C@@H](Cc2ccccc2)NC(=O)[C@H](C(C)C)NC(=O)[C@H]([C@H](C)CC)NC(=O)[C@@H](NC(=O)[C@@H](NC(=O)[C@@H](CCCN)NC(=O)[C@@H]2CCCN2C(=O)[C@@H](NC(=O)[C@H](NC(=O)[C@H](NC(=O)[C@@H](NC(=O)CCCC(C)C)C(C)C)[C@@H](C)O)C(C)C)C(C)C)[C@H](C)CC)[C@H](C)OC(=O)[C@H](C(C)C)NC1=O | 10600 | 4080 | 2130 | 3790 | 8900 | 134000 | 161000 | 72000 | 5540 | 2530 | 10500 | 25300 | 1770 | 1910 | 4920 | 1920 | 1690 | 2360 | – | – | – |
| C/C=C1\NC(=O)[C@H](Cc2ccccc2)NC(=O)[C@@H](C(C)C)NC(=O)[C@@H]([C@H](C)CC)NC(=O)[C@H](NC(=O)[C@H](NC(=O)[C@H](CCCN)NC(=O)[C@H]2CCCN2C(=O)[C@H](NC(=O)[C@@H](NC(=O)[C@@H](NC(=O)[C@H](NC(=O)CC[C@@H](C)CC)C(C)C)[C@@H](C)O)C(C)C)C(C)C)[C@H](C)CC)[C@H](C)OC(=O)[C@H](C(C)C)NC1=O | 347 | 1040 | 975 | 2060 | 2200 | 1020 | 827 | 1220 | 321 | 2070 | 3760 | 2560 | 1670 | 1070 | 2030 | 1320 | 395 | 1140 | 1690 | 249 | TGI (DU-145): 2200 nM; TGI (LoVo [1]): 250 nM; GI50 [2]: 584 nM; GI50 ([2]; read-out: GI50): 550 nM; GI50 (HT-29): 730 nM; TGI (HT-29): 1020 nM; GI50 (LoVo [4]): 397 nM; TGI (LoVo [4]): 385 nM; TGI (SK-BR-3): 462 nM; GI50 (SK-BR-3): 539 nM; GI50 [5]: 1280 nM; TGI [5]: 1200 nM |
| C/C=C1\NC(=O)[C@H](Cc2ccccc2)NC(=O)[C@@H](C(C)C)NC(=O)[C@@H]([C@H](C)CC)NC(=O)[C@H](NC(=O)[C@H](NC(=O)[C@H](CCCN)NC(=O)[C@H]2CCCN2C(=O)[C@H](NC(=O)[C@@H](NC(=O)[C@@H](NC(=O)[C@H](NC(=O)CC[C@@H](C)[C@H]2CC[C@H]3[C@@H]4CC[C@@H]5C[C@H](OC(=O)C(F)(F)F)CC[C@]5(C)[C@H]4CC[C@]23C)C(C)C)[C@@H](C)OC(=O)C(F)(F)F)C(C)C)C(C)C)[C@H](C)CC)[C@H](C)OC(=O)[C@H](C(C)C)NC1=O | 663 | 2110 | 2030 | 921 | 1370 | – | 405 | 317 | 614 | 1070 | 857 | 1220 | 124 | 789 | 838 | 835 | 185 | 710 | 698 | 336 | GI50 (DU-145): 683 nM; TGI (LoVo [1]): 381 nM; GI50 [2]: 700 nM; GI50 ([2]; read-out: GI50): 638 nM; GI50 (HT-29): 463 nM; TGI (HT-29): 479 nM; GI50 (PANC-1): 1660 nM; TGI (PANC-1): 1370 nM; GI50 [3]: 384 nM; GI50 (LoVo [4]): 285 nM; TGI (LoVo [4]): 337 nM; GI50 (SK-MEL-28): 158 nM; GI50 (SK-MEL-28; read-out: GI50): 201 nM; GI50 (LNCaP): 729 nM; TGI (LNCaP): 783 nM; GI50 (A549): 890 nM; GI50 (A549; read-out: GI50): 946 nM; TGI (SK-BR-3): 116 nM; GI50 (SK-BR-3): 78.4 nM |
| C/C=C1\NC(=O)[C@H](Cc2ccccc2)NC(=O)[C@@H](C(C)C)NC(=O)[C@@H]([C@H](C)CC)NC(=O)[C@H](NC(=O)[C@H](NC(=O)[C@H](CCCN)NC(=O)[C@H]2CCCN2C(=O)[C@H](NC(=O)[C@@H](NC(=O)[C@@H](NC(=O)[C@H](NC(=O)CCCC(C)C)C(C)C)[C@@H](C)O)C(C)C)C(C)C)[C@H](C)CC)COC(=O)[C@H](C(C)C)NC1=O | 5370 | 384 | 663 | 1970 | 8970 | 25100 | 16700 | 33800 | 620 | – | – | 4460 | 1180 | 1470 | 2140 | 1270 | 610 | 1320 | 5040 | 353 | TGI (DU-145): 5210 nM; TGI (LoVo [1]): 367 nM; GI50 [2]: 753 nM; GI50 ([2]; read-out: GI50): 620 nM; GI50 (HT-29): 983 nM; TGI (HT-29): 1540 nM; GI50 (LoVo [4]): 457 nM; TGI (LoVo [4]): 513 nM; TGI (SK-MEL-28): 1500 nM; GI50 (SK-MEL-28; read-out: GI50): 1900 nM; GI50 (LNCaP): 3370 nM; TGI (LNCaP): 3360 nM; TGI (A549): 1350 nM; GI50 (A549; read-out: GI50): 1440 nM; GI50 [5]: 1930 nM; TGI [5]: 1650 nM |
